Assay [1] deals with Serine/threonine-protein kinase PAK 4 (Homo sapiens) (UniProt O96013). Description: Inhibition of PAK4 (unknown origin) at 1 uM incubated for 30 mins in presence of [gamma-33P]ATP by multidrop micro reagent based assay relative to control.
The target of assay [2] is T1, NUAK family SNF1-like kinase 1 (Homo sapiens) (UniProt O60285).
T1 sequence (whole entry): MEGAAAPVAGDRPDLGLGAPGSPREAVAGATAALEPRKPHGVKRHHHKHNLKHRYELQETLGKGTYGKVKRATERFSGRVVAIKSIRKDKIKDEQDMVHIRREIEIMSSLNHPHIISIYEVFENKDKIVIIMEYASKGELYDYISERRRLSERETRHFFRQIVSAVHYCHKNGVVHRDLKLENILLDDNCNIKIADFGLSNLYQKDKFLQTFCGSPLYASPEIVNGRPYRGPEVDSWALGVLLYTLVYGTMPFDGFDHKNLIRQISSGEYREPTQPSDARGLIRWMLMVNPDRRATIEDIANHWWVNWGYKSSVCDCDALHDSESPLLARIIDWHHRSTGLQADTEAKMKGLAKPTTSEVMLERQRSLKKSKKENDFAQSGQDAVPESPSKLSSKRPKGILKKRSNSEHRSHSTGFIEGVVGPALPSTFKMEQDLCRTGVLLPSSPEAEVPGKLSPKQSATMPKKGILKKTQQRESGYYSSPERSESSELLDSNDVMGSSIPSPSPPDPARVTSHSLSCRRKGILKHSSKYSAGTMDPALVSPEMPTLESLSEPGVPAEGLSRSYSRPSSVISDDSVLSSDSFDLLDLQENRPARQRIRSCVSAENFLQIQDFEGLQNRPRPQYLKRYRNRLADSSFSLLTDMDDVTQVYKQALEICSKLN
Nature of the assay: Inhibition of NUAK1 (unknown origin) at 1 uM incubated for 30 mins in presence of [gamma-33P]ATP by multidrop micro reagent based assay relative to control. The procedure, abridged:
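Single-concentration screen across a panel of 85 protein kinases. Activity is expressed as a percentage of control incubations run without inhibitor.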

The target of assay [3] is T2, Mitogen-activated protein kinase 15 (Homo sapiens) (UniProt Q8TD08).
T2 sequence (whole entry): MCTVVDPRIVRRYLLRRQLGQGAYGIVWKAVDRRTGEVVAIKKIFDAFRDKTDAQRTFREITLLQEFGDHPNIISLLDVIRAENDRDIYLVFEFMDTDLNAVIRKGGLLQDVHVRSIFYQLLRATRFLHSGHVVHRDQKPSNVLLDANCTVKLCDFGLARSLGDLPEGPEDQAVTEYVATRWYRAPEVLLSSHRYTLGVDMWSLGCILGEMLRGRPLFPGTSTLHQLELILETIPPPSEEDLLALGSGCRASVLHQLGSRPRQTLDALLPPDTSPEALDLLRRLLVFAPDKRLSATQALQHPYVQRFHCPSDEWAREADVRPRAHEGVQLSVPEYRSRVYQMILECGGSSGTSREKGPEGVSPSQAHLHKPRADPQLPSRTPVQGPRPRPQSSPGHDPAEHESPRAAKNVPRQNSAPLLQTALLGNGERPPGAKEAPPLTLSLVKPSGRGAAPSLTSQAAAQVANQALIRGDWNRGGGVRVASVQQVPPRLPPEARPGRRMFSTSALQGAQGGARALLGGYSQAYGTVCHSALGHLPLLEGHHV
Nature of the assay: Inhibition of ERK8 (unknown origin) at 1 uM incubated for 30 mins in presence of [gamma-33P]ATP by multidrop micro reagent based assay relative to control; values are per cent of control.

For assay [4], the target named is MAP kinase-interacting serine/threonine-protein kinase 1 (Homo sapiens) (UniProt Q9BUB5). Description: Inhibition of MNK1 (unknown origin) at 1 uM incubated for 30 mins in presence of [gamma-33P]ATP by multidrop micro reagent based assay relative to control; values are per cent of control.
The target in assay [5] is T3, Serine/threonine-protein kinase BRSK2 (Homo sapiens) (UniProt Q8IWQ3).
T3 sequence (whole entry): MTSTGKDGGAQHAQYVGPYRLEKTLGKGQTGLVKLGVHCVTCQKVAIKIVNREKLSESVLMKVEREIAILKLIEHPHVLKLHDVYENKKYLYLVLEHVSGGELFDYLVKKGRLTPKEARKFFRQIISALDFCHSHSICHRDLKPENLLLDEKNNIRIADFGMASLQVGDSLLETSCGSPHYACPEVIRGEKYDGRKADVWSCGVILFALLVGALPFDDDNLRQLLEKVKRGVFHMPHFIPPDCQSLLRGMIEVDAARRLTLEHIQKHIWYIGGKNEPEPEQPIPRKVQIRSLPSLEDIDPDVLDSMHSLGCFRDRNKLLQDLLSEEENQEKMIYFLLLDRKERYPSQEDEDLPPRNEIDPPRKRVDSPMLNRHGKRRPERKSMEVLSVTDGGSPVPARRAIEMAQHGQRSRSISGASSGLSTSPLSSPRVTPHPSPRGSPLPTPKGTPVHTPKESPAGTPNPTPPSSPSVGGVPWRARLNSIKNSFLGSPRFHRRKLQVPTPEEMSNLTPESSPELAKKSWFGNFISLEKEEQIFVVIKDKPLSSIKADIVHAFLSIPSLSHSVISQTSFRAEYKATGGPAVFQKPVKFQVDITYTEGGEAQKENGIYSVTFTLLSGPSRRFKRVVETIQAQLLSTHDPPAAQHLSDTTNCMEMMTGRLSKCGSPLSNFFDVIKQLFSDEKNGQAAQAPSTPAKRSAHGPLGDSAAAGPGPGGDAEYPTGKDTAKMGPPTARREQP
Description: Inhibition of BRSK2 (unknown origin) at 1 uM incubated for 30 mins in presence of [gamma-33P]ATP by multidrop micro reagent based assay relative to control; values are per cent of control.

Assay [6] addresses SRSF protein kinase 1 (Homo sapiens) (UniProt Q96SB4). Nature of the assay: Inhibition of SRPK1 (unknown origin) at 1 uM incubated for 30 mins in presence of [gamma-33P]ATP by multidrop micro reagent based assay relative to control; values are per cent of control.
Another assay is filed under the species Homo sapiens. Nature of the assay: Residual activity of VEGFR (unknown origin) at 10 uM incubated for 30 mins in presence of [gamma-33P]ATP by multidrop micro reagent based assay relative to control.
Assay [7] addresses Serine/threonine-protein kinase pim-2 (Homo sapiens) (UniProt Q9P1W9). Description: Inhibition of PIM2 (unknown origin) at 10 uM incubated for 30 mins in presence of [gamma-33P]ATP by multidrop micro reagent based assay relative to control; values are per cent of control.
For assay [8], the target named is RAC-alpha serine/threonine-protein kinase (Homo sapiens) (UniProt P31749). Nature of the assay: Inhibition of PKBalpha (unknown origin) at 10 uM incubated for 30 mins in presence of [gamma-33P]ATP by multidrop micro reagent based assay relative to control; values are per cent of control.

What is called inhibition is the drop in the measured response relative to a control, in per cent.

MAP kinase-interacting serine/threonine-protein kinase 1 (Homo sapiens), sequence (Q9BUB5 whole entry, looked up): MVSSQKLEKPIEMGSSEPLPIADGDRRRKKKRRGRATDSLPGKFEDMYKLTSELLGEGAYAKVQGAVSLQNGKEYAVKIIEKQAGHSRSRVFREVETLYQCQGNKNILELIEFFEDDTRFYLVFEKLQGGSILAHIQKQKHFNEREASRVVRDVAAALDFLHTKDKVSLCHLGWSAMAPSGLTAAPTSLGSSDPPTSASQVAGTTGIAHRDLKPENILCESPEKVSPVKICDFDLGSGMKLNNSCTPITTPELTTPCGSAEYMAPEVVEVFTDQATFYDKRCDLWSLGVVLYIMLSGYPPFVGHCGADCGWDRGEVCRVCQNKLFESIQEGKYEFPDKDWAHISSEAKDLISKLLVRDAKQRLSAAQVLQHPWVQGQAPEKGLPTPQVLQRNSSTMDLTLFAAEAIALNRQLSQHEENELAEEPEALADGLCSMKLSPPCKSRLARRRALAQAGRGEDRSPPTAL
Serine/threonine-protein kinase pim-2 (Homo sapiens), sequence (Q9P1W9 whole entry, looked up): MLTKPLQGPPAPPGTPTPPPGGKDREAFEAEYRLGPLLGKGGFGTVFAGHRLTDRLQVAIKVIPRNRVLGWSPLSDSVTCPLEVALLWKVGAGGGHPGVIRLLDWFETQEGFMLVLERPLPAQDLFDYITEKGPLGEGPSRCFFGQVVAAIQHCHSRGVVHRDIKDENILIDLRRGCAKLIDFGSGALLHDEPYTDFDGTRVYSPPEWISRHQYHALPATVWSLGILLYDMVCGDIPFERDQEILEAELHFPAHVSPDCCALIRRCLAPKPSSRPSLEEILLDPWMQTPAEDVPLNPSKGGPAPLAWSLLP
RAC-alpha serine/threonine-protein kinase (Homo sapiens), sequence (P31749 whole entry): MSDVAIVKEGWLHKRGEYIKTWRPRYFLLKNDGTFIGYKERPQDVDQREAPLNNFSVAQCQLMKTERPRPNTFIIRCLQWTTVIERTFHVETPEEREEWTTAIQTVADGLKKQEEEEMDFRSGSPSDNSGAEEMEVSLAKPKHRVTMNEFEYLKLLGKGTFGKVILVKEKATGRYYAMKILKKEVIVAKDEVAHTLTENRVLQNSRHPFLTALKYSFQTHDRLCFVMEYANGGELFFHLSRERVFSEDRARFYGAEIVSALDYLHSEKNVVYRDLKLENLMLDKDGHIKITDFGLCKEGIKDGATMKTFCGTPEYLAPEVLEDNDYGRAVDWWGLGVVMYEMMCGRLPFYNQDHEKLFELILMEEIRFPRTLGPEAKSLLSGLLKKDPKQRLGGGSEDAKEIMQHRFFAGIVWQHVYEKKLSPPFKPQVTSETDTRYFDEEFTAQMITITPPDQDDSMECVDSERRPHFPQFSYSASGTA
Serine/threonine-protein kinase PAK 4 (Homo sapiens), sequence (O96013 whole entry, looked up): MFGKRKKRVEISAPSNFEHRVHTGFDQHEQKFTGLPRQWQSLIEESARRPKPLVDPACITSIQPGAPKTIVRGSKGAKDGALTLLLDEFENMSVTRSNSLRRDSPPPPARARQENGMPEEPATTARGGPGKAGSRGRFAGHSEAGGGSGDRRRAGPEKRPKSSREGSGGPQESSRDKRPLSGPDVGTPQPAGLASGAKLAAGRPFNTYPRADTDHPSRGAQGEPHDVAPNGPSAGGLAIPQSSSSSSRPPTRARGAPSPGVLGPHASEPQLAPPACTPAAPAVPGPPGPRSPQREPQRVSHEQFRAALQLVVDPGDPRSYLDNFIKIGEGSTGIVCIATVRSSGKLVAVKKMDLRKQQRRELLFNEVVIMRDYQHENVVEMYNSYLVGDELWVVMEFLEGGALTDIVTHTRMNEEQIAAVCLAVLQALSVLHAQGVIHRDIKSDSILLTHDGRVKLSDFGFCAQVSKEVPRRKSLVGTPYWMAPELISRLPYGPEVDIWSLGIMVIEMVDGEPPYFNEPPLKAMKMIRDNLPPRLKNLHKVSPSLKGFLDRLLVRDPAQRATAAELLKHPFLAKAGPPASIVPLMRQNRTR
SRSF protein kinase 1 (Homo sapiens), sequence (Q96SB4 whole entry): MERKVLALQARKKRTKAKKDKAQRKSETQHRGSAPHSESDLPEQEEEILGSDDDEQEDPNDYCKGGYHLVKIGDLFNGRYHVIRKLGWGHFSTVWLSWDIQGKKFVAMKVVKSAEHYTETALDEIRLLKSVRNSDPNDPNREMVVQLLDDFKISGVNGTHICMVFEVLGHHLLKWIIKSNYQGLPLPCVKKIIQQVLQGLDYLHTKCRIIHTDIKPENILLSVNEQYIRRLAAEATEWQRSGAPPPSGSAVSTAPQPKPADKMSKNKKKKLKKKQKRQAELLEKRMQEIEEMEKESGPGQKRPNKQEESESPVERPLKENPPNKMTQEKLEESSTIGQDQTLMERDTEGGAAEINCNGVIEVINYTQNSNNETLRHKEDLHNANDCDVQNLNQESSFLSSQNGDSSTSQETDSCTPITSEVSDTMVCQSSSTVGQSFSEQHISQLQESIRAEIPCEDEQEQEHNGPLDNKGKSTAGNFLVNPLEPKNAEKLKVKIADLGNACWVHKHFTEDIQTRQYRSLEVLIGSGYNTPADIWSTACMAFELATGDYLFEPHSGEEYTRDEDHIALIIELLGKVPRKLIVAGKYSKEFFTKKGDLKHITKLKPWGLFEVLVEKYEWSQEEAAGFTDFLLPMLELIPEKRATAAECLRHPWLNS

On to `CC1=C(C(=O)Nc2cc3cn[nH]c3cc2F)C(c2ccc(C(F)(F)F)cc2)CC(=O)N1` (stereo not drawn), for which the residual activity amounted to 95% in assay [1]; 95% in assay [3]; 91% in assay [4]; 91% in assay [5]; 71% in [6]. For the same molecule, in [2], the inhibition worked out at 51%.
As for `Cc1cncc2cccc(S(=O)(=O)N3CCCNC[C@@H]3C)c12`, the residual activity in assay [1] was 99%; in [4] it was 50%; in assay [5], 17%; in [6] it was 125%. Moreover, the inhibition in [2] stood at 51%.
On to `C[C@@H](N)[C@H]1CC[C@H](C(=O)Nc2ccncc2)CC1`, for which the residual activity in the assay filed under Homo sapiens was 105%; in assay [7] it was 102%; in assay [8], 56%.
For `O=S(=O)(c1cccc2cnccc12)N1CCCNCC1` [FASUDIL] the same measures were 70%, 111% and 27%.
Regarding `CCn1c(-c2nonc2N)nc2cnc(Oc3cccc(NC(=O)c4ccc(OCCN5CCOCC5)cc4)c3)cc21` [GSK-269962A], the residual activity in assay [3] was determined as 27%.
